In ChEMBL document CHEMBL3297684, “Discovery of biarylaminoquinazolines as novel tubulin polymerization inhibitors” (J Med Chem, 2014):
Active and inactive are the calls of the source. The calls are words filed in the database; no cut-off is given here.

What was measured:
Tubulin = Tubulin (Bos taurus, UniProt Q6B856+Q862L2+Q862F3); assay: Inhibition of bovine brain tubulin polymerization after 20 mins by turbidimetry analysis
Method in brief: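 Electrophoretically homogeneous bovine brain tubulin at 10 μM (1.0 mg/mL) in 0.8 M monosodium glutamate, pH 6.6, with compound in 4% (v/v) DMSO. Preincubated 15 min at 30 °C without GTP, then chilled; 0.4 mM GTP added at 0 °C. Temperature raised to 30 °C and turbidity followed at 350 nm.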

[1] = biological target: Tyrosine-protein kinase ABL1 (Homo sapiens, UniProt P00519); assay: Inhibition of Abl1 (unknown origin) assessed as incorporation of [32P] gamma-ATP in to myelin basic protein after 30 mins by autoradiographic analysis
[2] = biological target: Epidermal growth factor receptor (Homo sapiens, UniProt P00533); assay: Inhibition of EGFR (unknown origin) assessed as incorporation of [32P] gamma-ATP in to myelin basic protein after 30 mins by autoradiographic analysis
[3] = biological target: Proto-oncogene tyrosine-protein kinase Src (Homo sapiens, UniProt P12931); assay: Inhibition of Src (unknown origin) assessed as incorporation of [32P] gamma-ATP in to myelin basic protein after 30 mins by autoradiographic analysis
[4] = biological target: Fibroblast growth factor receptor 1 (Homo sapiens, UniProt P11362); assay: Inhibition of FGFR1 (unknown origin) assessed as incorporation of [32P] gamma-ATP in to myelin basic protein after 30 mins by autoradiographic analysis
[5] = Cell cycle arrest in human OVCAR8 cells assessed as increase in number of cells at G2/M phase at 1 uM after 30 mins by flow cytometry; assay type: functional, cell-based; settings: OVCAR-8, in the assay text read “after 24 hrs” for “after 30 mins”
Method in brief: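 OVCAR-8 cells grown in DMEM with 10% heat-inactivated FBS plus penicillin/streptomycin, 37 °C, 5% CO2. Exposed 24 h to 1 μM compound or drug-free medium. Fixed in 70% cold ethanol, RNase-treated (100 μg/mL, 30 min, 37 °C), stained with propidium iodide (100 μg/mL, 30 min, room temperature). 10 000 events per sample read by flow cytometry for G2/M fraction.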

[6] = Cytotoxicity against human OVCAR8 cells assessed as inhibition of cell proliferation by SRB assay; assay type: functional, cell-based; settings: OVCAR-8
Method in brief: (§1)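 Cell protein measured with sulforhodamine B. NCI/ADR-RES is isogenic with OVCAR-8 but overexpresses P-gp. Values are mean SD of at least three independent experiments.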

[7] = Cytotoxicity against human NCI-ADR-RES cells assessed as inhibition of cell proliferation by SRB assay; assay type: functional, cell-based; method in brief: as §1
A-431 = assay: Cytotoxicity against human A431 cells assessed as reduction in cell viability after 68 hrs by MTT assay; assay type: functional, cell-based; settings: A-431, 68 h

Tyrosine-protein kinase ABL1, sequence (P00519 whole entry): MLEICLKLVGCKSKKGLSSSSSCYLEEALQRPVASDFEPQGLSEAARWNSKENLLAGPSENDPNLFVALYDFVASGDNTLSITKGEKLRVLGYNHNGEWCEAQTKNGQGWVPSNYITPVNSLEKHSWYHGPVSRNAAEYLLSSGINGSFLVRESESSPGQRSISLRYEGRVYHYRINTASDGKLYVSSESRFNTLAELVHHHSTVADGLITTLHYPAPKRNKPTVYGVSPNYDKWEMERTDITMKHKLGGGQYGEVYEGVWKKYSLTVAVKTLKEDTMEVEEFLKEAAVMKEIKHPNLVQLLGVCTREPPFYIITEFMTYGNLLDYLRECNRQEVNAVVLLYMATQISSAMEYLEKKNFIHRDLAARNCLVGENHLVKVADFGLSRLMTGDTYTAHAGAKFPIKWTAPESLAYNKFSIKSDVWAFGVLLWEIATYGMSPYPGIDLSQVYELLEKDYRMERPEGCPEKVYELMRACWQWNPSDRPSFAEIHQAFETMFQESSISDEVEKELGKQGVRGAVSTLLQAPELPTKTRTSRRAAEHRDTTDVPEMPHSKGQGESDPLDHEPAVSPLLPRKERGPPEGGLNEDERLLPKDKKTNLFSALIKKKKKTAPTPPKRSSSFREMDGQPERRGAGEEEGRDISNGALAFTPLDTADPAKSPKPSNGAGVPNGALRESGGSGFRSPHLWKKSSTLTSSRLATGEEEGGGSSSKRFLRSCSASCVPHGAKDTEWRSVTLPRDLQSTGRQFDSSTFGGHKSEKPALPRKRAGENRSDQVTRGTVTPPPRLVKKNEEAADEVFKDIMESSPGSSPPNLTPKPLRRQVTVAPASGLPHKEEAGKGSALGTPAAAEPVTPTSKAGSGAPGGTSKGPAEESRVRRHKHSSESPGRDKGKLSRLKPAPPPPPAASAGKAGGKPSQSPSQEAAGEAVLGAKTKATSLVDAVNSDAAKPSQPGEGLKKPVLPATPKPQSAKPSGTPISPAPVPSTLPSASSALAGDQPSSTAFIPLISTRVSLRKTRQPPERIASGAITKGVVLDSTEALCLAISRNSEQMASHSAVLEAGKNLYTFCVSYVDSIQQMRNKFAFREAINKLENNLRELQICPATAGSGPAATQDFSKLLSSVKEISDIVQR
Proto-oncogene tyrosine-protein kinase Src, sequence (P12931 2-536 limits assumed): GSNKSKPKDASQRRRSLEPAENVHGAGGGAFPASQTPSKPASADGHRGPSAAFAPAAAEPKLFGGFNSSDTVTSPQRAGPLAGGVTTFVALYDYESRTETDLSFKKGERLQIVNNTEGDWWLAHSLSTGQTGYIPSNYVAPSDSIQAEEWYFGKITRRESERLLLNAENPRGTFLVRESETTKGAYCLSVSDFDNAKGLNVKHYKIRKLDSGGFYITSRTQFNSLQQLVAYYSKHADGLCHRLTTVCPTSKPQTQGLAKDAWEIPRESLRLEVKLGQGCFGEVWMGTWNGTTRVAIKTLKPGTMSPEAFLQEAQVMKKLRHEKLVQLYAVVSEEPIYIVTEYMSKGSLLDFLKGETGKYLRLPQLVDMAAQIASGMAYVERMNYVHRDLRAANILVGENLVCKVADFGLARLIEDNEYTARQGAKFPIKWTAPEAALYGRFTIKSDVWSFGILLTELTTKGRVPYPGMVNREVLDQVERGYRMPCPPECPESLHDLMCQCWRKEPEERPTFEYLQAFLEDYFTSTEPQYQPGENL
Epidermal growth factor receptor, sequence (P00533 whole entry): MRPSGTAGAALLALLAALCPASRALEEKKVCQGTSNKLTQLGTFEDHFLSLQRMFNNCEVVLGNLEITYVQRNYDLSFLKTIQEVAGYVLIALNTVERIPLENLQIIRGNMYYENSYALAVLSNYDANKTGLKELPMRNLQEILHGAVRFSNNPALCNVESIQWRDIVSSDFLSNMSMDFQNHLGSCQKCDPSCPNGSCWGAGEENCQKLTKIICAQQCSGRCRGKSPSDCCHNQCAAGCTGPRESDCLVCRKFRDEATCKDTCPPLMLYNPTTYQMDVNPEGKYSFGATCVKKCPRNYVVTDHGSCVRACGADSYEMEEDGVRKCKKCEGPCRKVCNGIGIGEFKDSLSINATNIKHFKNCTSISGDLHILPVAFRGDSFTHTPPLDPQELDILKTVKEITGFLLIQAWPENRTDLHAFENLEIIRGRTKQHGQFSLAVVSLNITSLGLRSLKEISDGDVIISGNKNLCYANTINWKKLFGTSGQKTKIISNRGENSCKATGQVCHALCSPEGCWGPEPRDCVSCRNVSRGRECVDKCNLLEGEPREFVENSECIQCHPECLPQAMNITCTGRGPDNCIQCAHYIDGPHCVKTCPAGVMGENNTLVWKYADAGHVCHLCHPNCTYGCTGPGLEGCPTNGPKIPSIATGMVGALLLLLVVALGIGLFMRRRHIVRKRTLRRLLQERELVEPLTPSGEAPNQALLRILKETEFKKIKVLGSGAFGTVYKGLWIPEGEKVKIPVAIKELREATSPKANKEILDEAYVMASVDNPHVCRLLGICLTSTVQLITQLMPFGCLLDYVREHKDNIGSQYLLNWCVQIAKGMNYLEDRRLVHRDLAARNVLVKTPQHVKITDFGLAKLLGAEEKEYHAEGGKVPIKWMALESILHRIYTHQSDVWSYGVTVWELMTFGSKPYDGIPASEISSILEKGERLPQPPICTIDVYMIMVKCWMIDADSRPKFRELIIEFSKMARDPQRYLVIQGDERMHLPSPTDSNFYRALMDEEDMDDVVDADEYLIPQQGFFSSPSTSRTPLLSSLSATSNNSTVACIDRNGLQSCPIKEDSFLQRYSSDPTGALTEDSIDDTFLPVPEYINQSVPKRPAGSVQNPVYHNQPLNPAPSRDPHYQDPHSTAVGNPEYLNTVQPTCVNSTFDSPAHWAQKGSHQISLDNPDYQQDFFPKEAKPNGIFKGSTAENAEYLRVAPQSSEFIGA
Fibroblast growth factor receptor 1, sequence (P11362 whole entry): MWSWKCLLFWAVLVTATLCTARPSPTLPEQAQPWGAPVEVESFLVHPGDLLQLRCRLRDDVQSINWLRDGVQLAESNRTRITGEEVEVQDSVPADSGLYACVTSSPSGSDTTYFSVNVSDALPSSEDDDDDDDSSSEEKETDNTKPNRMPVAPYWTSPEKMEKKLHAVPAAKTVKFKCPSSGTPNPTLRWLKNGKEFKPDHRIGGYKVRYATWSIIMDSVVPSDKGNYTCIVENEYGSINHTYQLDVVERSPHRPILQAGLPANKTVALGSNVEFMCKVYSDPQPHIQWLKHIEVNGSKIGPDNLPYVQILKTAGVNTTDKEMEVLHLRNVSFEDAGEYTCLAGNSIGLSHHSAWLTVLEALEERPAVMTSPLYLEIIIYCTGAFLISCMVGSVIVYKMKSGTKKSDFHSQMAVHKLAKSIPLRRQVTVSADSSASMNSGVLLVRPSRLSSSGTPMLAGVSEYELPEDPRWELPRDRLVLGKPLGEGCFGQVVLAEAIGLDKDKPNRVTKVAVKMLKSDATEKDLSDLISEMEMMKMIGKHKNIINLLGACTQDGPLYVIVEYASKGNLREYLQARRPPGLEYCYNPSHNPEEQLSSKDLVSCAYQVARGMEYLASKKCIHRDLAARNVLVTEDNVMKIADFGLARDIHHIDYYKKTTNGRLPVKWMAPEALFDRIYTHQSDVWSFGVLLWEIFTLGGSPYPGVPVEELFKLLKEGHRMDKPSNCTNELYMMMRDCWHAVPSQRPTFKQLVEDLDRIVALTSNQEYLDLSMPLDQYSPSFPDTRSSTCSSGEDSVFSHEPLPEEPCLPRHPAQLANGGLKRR

Structure (SMILES) | IC50 (Tubulin) | IC50 [1] | IC50 [2] | IC50 [3] | IC50 [4] | Activity [5] | EC50 [6] | EC50 [7] | EC50 (A-431)
COc1cc2ncnc(Nc3cccc(-c4ccccc4)c3)c2cc1OC | > 20 µM | > 10 µM | > 10 µM | > 10 µM | > 10 µM |  |  |  | 
c1ccc(-c2cccc(Nc3ncnc4cc5c(cc34)OCO5)c2)cc1 | 1.1 µM |  |  |  |  | Active | 0.03 µM |  | 
CC(=O)O[C@H]1C(=O)[C@@]2(C)[C@H]([C@H](OC(=O)c3ccccc3)[C@]3(O)C[C@H](OC(=O)[C@H](O)[C@@H](NC(=O)c4ccccc4)c4ccccc4)C(C)=C1C3(C)C)[C@]1(OC(C)=O)CO[C@@H]1C[C@@H]2O [PACLITAXEL] |  | > 10 µM | > 10 µM | > 10 µM | > 10 µM |  | 0.018 µM | 0.013 µM | 
Cl.c1cc(Nc2ncnc3cc4c(cc23)OCCO4)cc(-c2ccc[nH]2)c1 | 3 µM | > 10 µM | > 10 µM | > 10 µM | > 10 µM |  | 4 µM | 3.6 µM | 
COc1ccc(/C=C\c2cc(OC)c(OC)c(OC)c2)cc1O [COMBRETASTATIN A4] |  | > 10 µM | > 10 µM | > 10 µM | > 10 µM |  | 0.0055 µM | 5 µM | 
c1ccc(-c2cccc(Nc3ncnc4cc5c(cc34)OCCCO5)c2)cc1 | 2.3 µM |  |  |  |  |  | 0.55 µM |  | 0.66 µM
Cl.c1cc(Nc2ncnc3cc4c(cc23)OCCO4)cc(-c2cccs2)c1 | 1.2 µM | > 10 µM | > 10 µM | > 10 µM | > 10 µM | Active | 0.01 µM | 0.004 µM | 
Cl.c1cc(Nc2ncnc3cc4c(cc23)OCCO4)cc(-c2ccco2)c1 | 12 µM | > 10 µM | > 10 µM | > 10 µM | > 10 µM |  |  |  | 

Further lines, with some results ahead:

IC50 (Tubulin) | IC50 [1] | IC50 [2] | IC50 [3] | IC50 [4] | Structure (SMILES) | Activity [5] | EC50 [6] | EC50 [7] | EC50 (A-431)
3.2 µM | > 10 µM | > 10 µM | > 10 µM | > 10 µM | Cl.c1ccc(-c2cccc(Nc3ncnc4cc5c(cc34)OCCO5)c2)nc1 |  |  |  | 
> 20 µM | > 10 µM | > 10 µM | > 10 µM | > 10 µM | c1ccc(-c2ccnc(Nc3ncnc4cc5c(cc34)OCCO5)n2)cc1 |  |  |  | 
> 20 µM | > 10 µM | > 10 µM | > 10 µM | > 10 µM | c1ccc(-c2csc(Nc3ncnc4cc5c(cc34)OCCO5)n2)cc1 |  |  |  | 
4 µM |  |  |  |  | c1ccc(-c2cccc(Nc3ncnc4cc5c(cc34)OCCO5)c2)cc1 |  | 0.5 µM |  | 
